We go through ten compounds from ChEMBL document CHEMBL2384943, “New Peptide-based antimicrobials for tackling drug resistance in bacteria: single-cell fluorescence imaging” (ACS Med Chem Lett, 2013).

The test system of data set [1] is Klebsiella aerogenes. The data set can be described thus: Antibacterial activity against tolC-deficient Enterobacter aerogenes EA298 assessed as growth inhibition after 18 hrs by two-fold serial dilution method. Type of data set: functional. The note with it: EA298, 18 h. In outline: (§1)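 Strains were routinely grown at 37 °C in LB broth or on LB agar, with kanamycin 50 μg·mL–1 added for AG100A and EA298 (EA298 is the tolC derivative of clinical MDR isolate EA289). MICs were read in Mueller Hinton broth with 2-fold serial dilutions, using an inoculum of 2 × 10^5 cfu per 200 μL, scored after 18 h at 37 °C. Ciprofloxacin and fleroxacin served as reference antibiotics.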

Data set [2] relates to Klebsiella aerogenes. The data set can be described thus: Antibacterial activity against multidrug-resistant Enterobacter aerogenes EA289 overexpressing AcrAB-tolC assessed as growth inhibition after 18 hrs by two-fold serial dilution method. Type of data set: functional. The note with it: EA289, 18 h. In outline:
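Inoculum 2 × 10^5 cfu in Mueller Hinton broth with 2-fold serial compound dilutions. MIC was scored after 18 h at 37 °C. Ciprofloxacin and fleroxacin served as internal reference antibiotics. Strains were routinely grown at 37 °C in LB.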

Data set [3] relates to Escherichia coli. As to the kind of experiment: Antibacterial activity against acrAB-deficient Escherichia coli AG100A assessed as growth inhibition after 18 hrs by two-fold serial dilution method. Type of data set: functional. In outline:
as §1

Data set [4] has as its system Escherichia coli. The data set can be described thus: Antibacterial activity against wild type Escherichia coli AG100 assessed as growth inhibition after 18 hrs by two-fold serial dilution method. To be noted: AG100, 18 h. Type of data set: functional. Put shortly: as §1
In data set [5] the test system is Klebsiella aerogenes. As to the kind of experiment: Drug uptake in multidrug-resistant Enterobacter aerogenes EA289 overexpressing AcrAB-tolC at 123 uM after 15 to 60 mins by DUV microspectrofluorimetric analysis. It counts as ADME, organism-based. To be noted: in vivo.

≈ marks a conversion by molar mass, not a printed value. *1 amine or outer side, *2 acyl side, *3 side chain or, on linkers, in order; H or OH if unused. Where a SMILES comes first, the peptide text is derived from it. The star is where a group is joined. X1 = c1ccc(CN(Cc2ccccc2)Cc2cccc(N*)c2)cc1; X2 = c1ccc(CN(Cc2ccccn2)Cc2cccc(N*)n2)nc1; Glutaryl = O=C(CCCC(=O)[*:2])[*:1]; OBn = c1ccc(CO*)cc1

For `CC(=O)N[C@@H](CCCNC(=N)N)C(=O)N[C@@H](Cc1c[nH]c2ccccc12)C(=O)N[C@@H](CCCNC(=N)N)C(=O)N[C@@H](Cc1c[nH]c2ccccc12)C(=O)OCc1ccccc1` (Ac-RWRW-OBn), the MIC (usually the smallest concentration in the dilution series that meets the test's criterion for growth inhibition) was 64 µM (≈ 53.4 µg/mL) in the data set on Klebsiella aerogenes [1], > 128 µM with Klebsiella aerogenes [2], 16 µM (≈ 13.4 µg/mL) in the data set with Escherichia coli [3] and 64 µM (≈ 53.4 µg/mL) with Escherichia coli [4].

With `N=C(N)NCCC[C@H](NC(=O)CCCC(=O)Nc1cccc(CN(Cc2ccccn2)Cc2ccccn2)n1)C(=O)N[C@@H](Cc1c[nH]c2ccccc12)C(=O)N[C@@H](CCCNC(=N)N)C(=O)N[C@@H](Cc1c[nH]c2ccccc12)C(=O)OCc1ccccc1` ({X2-Glutaryl}-RWRW-OBn), the MIC was determined as 8 µM (≈ 9.56 µg/mL) in the data set with Klebsiella aerogenes [1], 16 µM (≈ 19.1 µg/mL) in the data set with Klebsiella aerogenes [2], 8 µM (≈ 9.56 µg/mL) in the data set with Escherichia coli [3] and 32 µM (≈ 38.2 µg/mL) in the data set with Escherichia coli [4].

Take `N=C(N)NCCC[C@H](NC(=O)CCCC(=O)Nc1cccc(CN(Cc2ccccn2)Cc2ccccn2)n1)C(=O)N[C@@H](Cc1c[nH]c2ccccc12)C(=O)N[C@@H](CCCNC(=N)N)C(=O)N[C@@H](Cc1c[nH]c2ccccc12)C(=O)N[C@@H](CCCNC(=N)N)C(=O)N[C@@H](Cc1c[nH]c2ccccc12)C(=O)OCc1ccccc1` ({X2-Glutaryl}-RWRWRW-OBn): the MIC was 8 µM (≈ 12.3 µg/mL) in the data set with Klebsiella aerogenes [1], 16 µM (≈ 24.6 µg/mL) in the data set on Klebsiella aerogenes [2], 8 µM (≈ 12.3 µg/mL) in the data set on Escherichia coli [3] and 8 µM (≈ 12.3 µg/mL) in the data set on Escherichia coli [4].

On to `CN1CCN(c2c(F)cc3c(=O)c(C(=O)O)cn(CCF)c3c2F)CC1` [FLEROXACIN], for which the minimal inhibitory concentration (MIC) in the data set on Klebsiella aerogenes [1] was 16 µM (≈ 5.91 µg/mL); in the data set with Klebsiella aerogenes [2], > 128 µM; with Escherichia coli [3], 0.125 µM (≈ 0.0462 µg/mL); in the data set with Escherichia coli [4], 0.5 µM (≈ 0.185 µg/mL).

For `N=C(N)NCCC[C@H](NC(=O)[C@H](Cc1c[nH]c2ccccc12)NC(=O)CCCC(=O)Nc1cccc(CN(Cc2ccccn2)Cc2ccccn2)n1)C(=O)N[C@@H](Cc1c[nH]c2ccccc12)C(=O)N[C@@H](CCCNC(=N)N)C(=O)N[C@@H](Cc1c[nH]c2ccccc12)C(=O)N[C@@H](CCCNC(=N)N)C(=O)OCc1ccccc1` ({X2-Glutaryl}-WRWRWR-OBn), the minimal inhibitory concentration (MIC) in the data set on Klebsiella aerogenes [1] was found to be 8 µM (≈ 12.3 µg/mL); with Klebsiella aerogenes [2], 16 µM (≈ 24.6 µg/mL); in the data set on Escherichia coli [3], 8 µM (≈ 12.3 µg/mL); in the data set with Escherichia coli [4], 8 µM (≈ 12.3 µg/mL).

With `CCCCC[C@H](CC(=O)NO)C(=O)N[C@H](C(=O)N1CCC[C@H]1CO)C(C)C` [ACTINONIN], the minimum inhibitory concentration (MIC) with Klebsiella aerogenes [1] was 32 µM (≈ 12.3 µg/mL); in the data set on Klebsiella aerogenes [2], > 128 µM; in the data set with Escherichia coli [3] it was 2 µM (≈ 0.771 µg/mL); with Escherichia coli [4] it was > 128 µM.

Regarding `N=C(N)NCCC[C@H](NC(=O)[C@H](Cc1c[nH]c2ccccc12)NC(=O)CCCC(=O)Nc1cccc(CN(Cc2ccccn2)Cc2ccccn2)n1)C(=O)N[C@@H](Cc1c[nH]c2ccccc12)C(=O)N[C@@H](CCCNC(=N)N)C(=O)OCc1ccccc1` ({X2-Glutaryl}-WRWR-OBn), the MIC with Klebsiella aerogenes [1] came to 4 µM (≈ 4.78 µg/mL); in the data set with Klebsiella aerogenes [2] it was 8 µM (≈ 9.56 µg/mL); in the data set on Escherichia coli [3], 8 µM (≈ 9.56 µg/mL); in the data set with Escherichia coli [4] it was 16 µM (≈ 19.1 µg/mL).

As to `CN(C)c1cccc2c(S(=O)(=O)NCCCC[C@@H](NC(=O)CCCC(=O)Nc3cccc(CN(Cc4ccccc4)Cc4ccccc4)c3)C(=O)N[C@@H](CCCNC(=N)N)C(=O)N[C@@H](Cc3c[nH]c4ccccc34)C(=O)N[C@@H](CCCNC(=N)N)C(=O)N[C@@H](Cc3c[nH]c4ccccc34)C(=O)OCc3ccccc3)cccc12`, in the data set on Klebsiella aerogenes [5], the Drug uptake result was “Active”.

`N=C(N)NCCC[C@H](NC(=O)CCCC(=O)Nc1cccc(CN(Cc2ccccc2)Cc2ccccc2)c1)C(=O)N[C@@H](Cc1c[nH]c2ccccc12)C(=O)N[C@@H](CCCNC(=N)N)C(=O)N[C@@H](Cc1c[nH]c2ccccc12)C(=O)OCc1ccccc1` ({X1-Glutaryl}-RWRW-OBn): the MIC in the data set on Klebsiella aerogenes [1], in the data set on Klebsiella aerogenes [2], in the data set with Escherichia coli [3] and in the data set with Escherichia coli [4] was 64 µM (≈ 76.3 µg/mL) in each case.

For `O=C(O)c1cn(C2CC2)c2cc(N3CCNCC3)c(F)cc2c1=O` [CIPROFLOXACIN], the minimal inhibitory concentration (MIC) is 8 µM (≈ 2.65 µg/mL) in the data set on Klebsiella aerogenes [1], 64 µM (≈ 21.2 µg/mL) in the data set on Klebsiella aerogenes [2], 0.03 µM (≈ 0.00994 µg/mL) in the data set with Escherichia coli [3] and 0.125 µM (≈ 0.0414 µg/mL) in the data set on Escherichia coli [4].
